Measurements published in ChEMBL document CHEMBL1157755 (Bioorg Med Chem Lett, 2010).

Columns and labels:
[1] = target: T1, Histamine H2 receptor (Cavia porcellus, UniProt P47747); assay: Agonist activity at histamine H2 receptor in spontaneously beating guinea pig atrium; format: functional, tissue-based, Cardiac atrium
[2] = target: Histamine H2 receptor (Cavia porcellus) (UniProt P47747); assay: Agonist activity at GsalphaS-fused guinea pig histamine H2 receptor expressed in Sf9 cells by steady-state GTPase assay relative to histamine
[3] = target: T1, Histamine H2 receptor; assay: Agonist activity at GsalphaS-fused guinea pig histamine H2 receptor expressed in Sf9 cells by steady-state GTPase assay
[4] = target: T2, Histamine H2 receptor (Homo sapiens, UniProt P25021); assay: Agonist activity at GsalphaS-fused human histamine H2 receptor expressed in Sf9 cells by steady-state GTPase assay relative to histamine
[5] = target: T2, Histamine H2 receptor; assay: Agonist activity at GsalphaS-fused human histamine H2 receptor expressed in Sf9 cells by steady-state GTPase assay
[6] = target: T2, Histamine H2 receptor; assay: Selectivity ratio of EC50 for human histamine H2 to EC50 for guinea pig histamine H2 receptor
[7] = target: Histamine H2 receptor (Cavia porcellus) (UniProt P47747); assay: Agonist activity at histamine H2 receptor in spontaneously beating guinea pig atrium assessed as increase in heart rate as relative to histamine; format: functional, tissue-based; conditions: Cardiac atrium
[8] = target: T3, Histamine H1 receptor (Homo sapiens, UniProt P35367); assay: Activity at human recombinant histamine H1 receptor expressed in Sf9 cells coexpressing RGS4 by steady-state GTPase activity assay
Method in brief: (§1)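 Steady-state GTPase activity was measured in Sf9 insect cell membranes. hH1R was co-expressed with RGS4; hH3R with Galphai2, Gbeta1gamma2 and RGS4; and hH4R-GAIP fusion protein with Galphai2 and Gbeta1gamma2. Agonist pEC50 or antagonist pKB was determined. Values are means of two to three experiments, each in duplicate.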

[9] = target: T4, Histamine H4 receptor (Homo sapiens, UniProt Q9H3N8); assay: Activity at human recombinant GAIP-fused histamine H4 receptor expressed in Sf9 cells coexpressing Galphai, Gbeta1gamma2 by steady-state GTPase activity assay; method in brief: as §1
[10] = target: T4, Histamine H4 receptor; assay: Activity at human recombinant GAIP-fused histamine H4 receptor expressed in Sf9 cells coexpressing Galphai, Gbeta1gamma2 by steady-state GTPase activity assay relative to histamine
Method in brief: as §1, with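 “determined. […]” for “determined.”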

[11] = target: T3, Histamine H1 receptor; assay: Activity at human recombinant histamine H1 receptor expressed in Sf9 cells coexpressing RGS4 by steady-state GTPase activity assay relative to histamine
Method in brief: as §1, with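 “determined. […]” for “determined.”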

T4 sequence (Q9H3N8 whole entry, the tested form may be a part): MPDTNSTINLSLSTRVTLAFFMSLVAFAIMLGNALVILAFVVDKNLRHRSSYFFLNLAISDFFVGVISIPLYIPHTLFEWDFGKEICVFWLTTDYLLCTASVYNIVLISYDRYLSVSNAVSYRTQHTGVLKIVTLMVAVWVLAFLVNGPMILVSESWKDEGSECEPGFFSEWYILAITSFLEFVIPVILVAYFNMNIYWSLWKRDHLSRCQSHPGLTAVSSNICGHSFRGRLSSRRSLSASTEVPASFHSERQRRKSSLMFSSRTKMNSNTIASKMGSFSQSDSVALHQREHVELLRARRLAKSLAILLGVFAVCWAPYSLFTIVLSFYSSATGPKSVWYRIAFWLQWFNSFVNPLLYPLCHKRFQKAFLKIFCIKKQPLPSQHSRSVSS
T2 sequence (P25021 whole entry, the tested form may be a part): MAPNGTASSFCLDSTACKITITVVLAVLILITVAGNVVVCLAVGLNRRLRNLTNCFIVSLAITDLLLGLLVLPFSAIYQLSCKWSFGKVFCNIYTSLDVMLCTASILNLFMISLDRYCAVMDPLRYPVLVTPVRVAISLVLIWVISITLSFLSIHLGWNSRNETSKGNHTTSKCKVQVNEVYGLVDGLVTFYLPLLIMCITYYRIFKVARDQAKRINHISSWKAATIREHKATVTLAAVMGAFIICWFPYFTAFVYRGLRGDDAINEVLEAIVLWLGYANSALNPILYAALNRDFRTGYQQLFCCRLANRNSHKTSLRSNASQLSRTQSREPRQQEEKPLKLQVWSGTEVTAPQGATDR
T1 sequence (P47747 whole entry, the tested form may be a part): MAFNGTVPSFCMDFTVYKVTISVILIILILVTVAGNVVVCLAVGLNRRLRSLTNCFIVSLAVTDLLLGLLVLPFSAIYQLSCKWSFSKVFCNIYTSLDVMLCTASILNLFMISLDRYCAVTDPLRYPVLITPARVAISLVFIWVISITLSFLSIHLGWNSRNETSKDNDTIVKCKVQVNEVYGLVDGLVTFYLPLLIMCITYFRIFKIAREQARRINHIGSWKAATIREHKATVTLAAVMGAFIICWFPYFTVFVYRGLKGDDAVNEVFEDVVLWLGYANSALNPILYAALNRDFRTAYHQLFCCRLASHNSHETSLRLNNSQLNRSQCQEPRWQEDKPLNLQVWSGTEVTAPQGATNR
Histamine H2 receptor (Cavia porcellus), sequence (P47747 whole entry, the tested form may be a part): as above
T3 sequence (P35367 whole entry, the tested form may be a part): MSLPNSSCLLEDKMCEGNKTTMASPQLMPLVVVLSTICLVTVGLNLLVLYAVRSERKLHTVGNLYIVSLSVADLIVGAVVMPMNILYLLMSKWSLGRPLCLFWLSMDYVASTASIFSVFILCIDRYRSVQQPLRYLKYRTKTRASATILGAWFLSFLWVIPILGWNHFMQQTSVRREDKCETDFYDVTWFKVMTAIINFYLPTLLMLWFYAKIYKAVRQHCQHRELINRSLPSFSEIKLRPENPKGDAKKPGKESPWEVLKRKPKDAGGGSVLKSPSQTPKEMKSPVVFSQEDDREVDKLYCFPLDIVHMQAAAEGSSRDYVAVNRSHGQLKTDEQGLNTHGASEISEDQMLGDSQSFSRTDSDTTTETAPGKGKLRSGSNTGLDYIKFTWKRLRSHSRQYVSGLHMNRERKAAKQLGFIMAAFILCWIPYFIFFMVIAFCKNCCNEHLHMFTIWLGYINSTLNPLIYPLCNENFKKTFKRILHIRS

SMILES	EC50 [1]	Emax [2]	EC50 [3]	Emax [4]	EC50 [5]	Ratio EC50 [6]	Emax [7]	EC50 [8]	EC50 [9]	Emax [10]	Emax [11]
Cc1nc(N)sc1CCCNC(=N)NC(=O)C[C@H](C)c1ccccc1	39.8 nM	99%	7.76 nM	87%	28.2 nM	3.6	87%	–	–	–	–
C[C@@H](CC(=O)NC(N)=NCCCc1cnc[nH]1)C1CCCCC1	33.1 nM	–	7.76 nM	–	6.46 nM	–	–	66.1 nM	4.57 nM	–	–
C[C@H](CC(=O)NC(=N)NCCCc1c[nH]cn1)C1CCCCC1	–	90%	–	85%	–	0.98	82%	–	–	57%	41%
Cc1nc(N)sc1CCCNC(=N)NC(=O)C[C@@H](C)C1CCCCC1	–	80%	–	62%	–	1.53	80%	–	–	–	–
C[C@H](CC(=O)NC(N)=NCCCc1cnc[nH]1)C1CCCCC1	102 nM	–	19.1 nM	–	18.6 nM	–	–	89.1 nM	8.32 nM	–	–
C[C@H](CC(=O)NC(=N)NCCCc1c[nH]cn1)c1ccccc1	–	101%	–	101%	–	1.58	93%	–	–	85%	34%
C[C@@H](CC(=O)NC(N)=NCCCc1cnc[nH]1)c1ccccc1	25.1 nM	–	24 nM	–	79.4 nM	–	–	832 nM	2.63 nM	–	–
Cc1nc(N)sc1CCCNC(=N)NC(=O)C[C@@H](C)c1ccccc1	–	86%	–	65%	–	3.14	73%	–	–	–	–
C[C@@H](CC(=O)NC(=N)NCCCc1c[nH]cn1)C1CCCCC1	–	93%	–	99%	–	0.84	103%	–	–	59%	51%
NCCc1c[nH]cn1 [HISTAMINE]	–	100%	–	100%	–	–	100%	–	–	100%	100%
Cc1nc(N)sc1CCCN=C(N)NC(=O)C[C@@H](C)C1CCCCC1	57.5 nM	–	13.2 nM	–	20.4 nM	–	–	–	–	–	–
Cc1nc(N)sc1CCCNC(=N)NC(=O)CC(C)c1ccccc1 (racemic)	49 nM	98%	22.4 nM	82%	50.1 nM	2.22	89%	–	–	–	–
Cc1nc(N)sc1CCCN=C(N)NC(=O)C[C@H](C)C1CCCCC1	91.2 nM	–	14.1 nM	–	28.8 nM	–	–	–	–	–	–
C[C@@H](CC(=O)NC(=N)NCCCc1c[nH]cn1)c1ccccc1	–	119%	–	107%	–	3.32	102%	–	–	82%	53%
Cc1nc(N)sc1CCCNC(=N)NC(=O)CC(C)C1CCCCC1 (racemic)	69.2 nM	82%	7.59 nM	56%	9.33 nM	1.24	74%	–	–	–	–
Cc1nc(N)sc1CCCNC(=N)NC(=O)C[C@H](C)C1CCCCC1	–	90%	–	71%	–	2.05	78%	–	–	–	–
C[C@H](CC(=O)NC(N)=NCCCc1cnc[nH]1)c1ccccc1	93.3 nM	–	75.9 nM	–	120 nM	–	–	6170 nM	22.9 nM	–	–
Cc1nc(N)sc1CCCN=C(N)NC(=O)C[C@@H](C)c1ccccc1	102 nM	–	17 nM	–	53.7 nM	–	–	–	–	–	–
